sdo1 growth: growth rescue of sdo1-depleted yeast, primary screen, S. cerevisiae, bone marrow failure model; S. cerevisiae sdo1-depleted JHY4D growth rescue, OD600 30 h; stronger effect = higher value; pdr5 snq2 efflux-pump mutant strain; z-score at 10 µM; 0.21% of 140,000 active; AID 817, 2007;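 active = z-score above 3 at both the 24 hr and the 30 hr optical density reads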
Yeast growth inh: growth inhibitors of yeast BB579 in restrictive medium, primary screen, yeast lifespan-shortening project, S. cerevisiae | OD615, 48 h | inhibition, % at 10 µM | 0.51% of 140,000 active | AID 804, 2007;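 active = inhibition above a set limit, 3 SD over the mean compound inhibition, cut at about 44% in these data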
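test system = yeast BB579 (DeaD) | buffer or medium = restrictive CSMM-D medium | doses = single compound dose of 10 µM, 0.25% DMSO final | times = 4 h preincubation and 48 h exposure at 30 °C | technique = culture absorbance at 615 nm | benchmarks = amphotericin B 10 µg/mL, positive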
NCF1 inh: p47phox/p22phox peptide binding inhibitors, primary screen, biochemical, uHTS, NADPH oxidase regulatory subunit; inhibition, % at 24.7 µM; AID 1274, 2008; 0.53% of 220,000 active; fluorescence polarization, 2 h;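 active = inhibition above about 30%, limit read from the data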
Target sequence (P14598 whole entry, looked up): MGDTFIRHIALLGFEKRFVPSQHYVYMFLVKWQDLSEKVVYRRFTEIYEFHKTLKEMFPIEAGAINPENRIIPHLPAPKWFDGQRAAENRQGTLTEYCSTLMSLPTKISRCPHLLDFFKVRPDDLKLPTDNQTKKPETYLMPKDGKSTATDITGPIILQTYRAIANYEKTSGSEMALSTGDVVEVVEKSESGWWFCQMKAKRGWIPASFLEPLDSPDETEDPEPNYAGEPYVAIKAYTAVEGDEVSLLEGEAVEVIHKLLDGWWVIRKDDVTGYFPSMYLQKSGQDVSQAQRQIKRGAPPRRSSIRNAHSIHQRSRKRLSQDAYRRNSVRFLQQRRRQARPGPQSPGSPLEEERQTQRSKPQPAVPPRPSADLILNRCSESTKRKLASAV
RBBP9 inhibitor: human RBBP9 inhibitors, primary screen, biochemical, fluorescence polarization, FP-Rh probe, HTS. inhibition, % at 7.94 µM. recombinant RBBP9. 0.2% of 220,000 active. Serine hydrolase RBBP9 (Homo sapiens), O75884;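 active = inhibition above the campaign mean of all tested compounds plus 3 SD, cut at about 14% in these data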
Target sequence (O75884 whole entry, looked up): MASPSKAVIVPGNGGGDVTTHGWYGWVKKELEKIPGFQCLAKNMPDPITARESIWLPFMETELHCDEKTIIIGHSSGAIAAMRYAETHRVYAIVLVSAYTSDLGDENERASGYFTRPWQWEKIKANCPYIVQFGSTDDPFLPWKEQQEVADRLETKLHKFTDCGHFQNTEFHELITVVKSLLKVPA
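Test system: recombinant human RBBP9. Quantity: 2.5 µM RBBP9 dispensing solution, before mixing. Detection: FP readout at 525/598 nm. Reagent: Serine-hydrolase probe FP-Rh, 375 nM pre-mixing. Measure: % inhibition. Control set: DMSO-treated enzyme wells and wells lacking RBBP9. Buffer or medium: Tris-NaCl-Pluronic buffer, pH 8.0. Times: preincubation 30 min plus labeling 45 min at 25 °C.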
Yeast lifespan up: compounds extending yeast replicative lifespan, primary screen, S. cerevisiae, OD615; S. cerevisiae growth with nicotinamide; deaD strain in restrictive glucose medium; AID 775, 2007; 0.68% of 130,000 active; inhibition of the nicotinamide effect, % at 10 µM;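 active = inhibition above a set limit, placed 3 SD over the median of all compounds, cut at about 26% in these data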
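assay system = DeaD-strain S. cerevisiae | measured by = absorbance at 615 nm | probe or stimulus = nicotinamide 1.5 mM | buffer or medium = CSMM-D glucose medium, restrictive | times = 48 h at 30 °C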
Tb hexokinase: Trypanosoma brucei hexokinase 1 inhibitors, primary screen, biochemical, G6PDH-coupled NADH absorbance, MLSCN library; hexokinase 1 [Trypanosoma brucei]; recombinant TbHK1, G6PDH-coupled NADH A340; inhibition, % at 10 µM; 0.11% of 220,000 active;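 active = inhibition of 50% or more in the single-dose primary screen; inactive = inhibition below 50%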
Large screens that a line does not name were inactive. Only some compounds are listed: those with a hit (about 1.6% of all), similar ones and a draw of the others.

CC(=O)N1CCC2(CC1)C/C(=N\NC(=S)Nc1ccc(C)cc1)c1cc(O)ccc1O2	none (no result: sdo1 growth, Yeast growth inh, Yeast lifespan up)
O=c1c2sc(-c3ccccc3)cc2nc2n1CCC2	Yeast growth inh 83 (no result: Yeast lifespan up)
CCCCCCCCCCCCCCCC[n+]1ccc(C(N)=O)cc1	Yeast growth inh 100, NCF1 inh 101, Tb hexokinase 64
Cc1nn2c(C(F)(F)F)c3c(nc2c1-c1ccccc1)CCC3	none (no result: sdo1 growth, Yeast growth inh, Yeast lifespan up)
COc1ccc(NC(=O)C2CCCN2S(=O)(=O)c2cccc3cccnc23)c(OC)c1 (stereo not drawn)	Yeast growth inh 98
COC(=O)c1cc(Br)c(=O)n(-c2ccc(F)cc2)c1	NCF1 inh 31
CCCc1ccc(/C=C2\C(=O)c3ccccc3C(O)=C2C(=O)OCC)cc1	none
Cc1cccc(C(=O)NC(=S)NNC(=O)c2cccs2)c1	Yeast growth inh 49
Cc1ccc(NC(=O)c2sc3nc(CCl)[nH]c(=O)c3c2C)c(C)c1	none (no result: sdo1 growth, Yeast growth inh, Yeast lifespan up)
CCCCCCCC(=O)NNC(=O)c1c(O)c2ccccc2[nH]c1=O	none (no result: sdo1 growth, Yeast growth inh, Yeast lifespan up)
Cc1nn2c(-c3ccco3)nnc2c2ccccc12	Yeast growth inh 88
CCOc1ccc2ccccc2c1CNc1nnnn1C	none (no result: sdo1 growth, Yeast growth inh, Yeast lifespan up)
Cc1ccc(NC(=O)N(Cc2ccco2)Cc2cc3cc(C)cc(C)c3nc2Cl)cc1	NCF1 inh 160
CCOC(=O)N1CCN(CC(=O)c2ccc3c(c2)CCN3C(C)=O)CC1	NCF1 inh 49
Cc1nn(C)c(C)c1C1Nc2ccccc2C(=O)N1O (stereo not drawn)	none (no result: Yeast lifespan up)
CCCCCCCCCCCCCCCC[n+]1cccc(C(=O)N(CC)CC)c1	Yeast growth inh 101, NCF1 inh 108
CC1(C)N([O-])C2=C(c3ccccc3C2=O)[N+](=O)C1(C)C	Yeast lifespan up 53
CCc1c(C)nc(Nc2nc(C)c3ccc(OC)cc3n2)[nH]c1=O	none
COc1ccc(/C=C(/NC(=O)c2ccc([N+](=O)[O-])cc2)C(=O)NC(C)(C)C)cc1	none (no result: sdo1 growth, Yeast growth inh, Yeast lifespan up)
Cc1c(C(=O)C(=O)N2CC=C(c3ccccc3)CC2)c2ccccc2n1C	none
Cc1nn2c(-c3ccncc3)nnc2c2ccccc12	Yeast growth inh 89
O=C1c2ccccc2NC(c2cnc3ccccc3n2)N1O (stereo not drawn)	Yeast lifespan up 57
O=C(Nc1ccc2c(c1)OCCO2)NC1(C(F)(F)F)Oc2ccccc2O1	Yeast lifespan up 30
C/C(Cl)=C\Cn1c(NCCc2ccccc2)nc2c1c(=O)n(C)c(=O)n2C	none
COc1cc2c(cc1OC)C(C(=O)Nc1cc(OC)c(OC)c(OC)c1)C(c1cccnc1)N(C)C2=O (stereo not drawn)	none (no result: sdo1 growth, Yeast growth inh, Yeast lifespan up)
CCCCN(CCCC)C(=O)C[n+]1cccc(/C=N/O)c1	none (no result: sdo1 growth, Yeast growth inh, Yeast lifespan up)
Cc1c(C(=O)C(=O)N2c3ccccc3CC2C)c2ccccc2n1C (stereo not drawn)	NCF1 inh 41 (no result: sdo1 growth, Yeast growth inh, Yeast lifespan up)
CC#CCN(CC#CC)S(=O)(=O)c1ccc(S(=O)(=O)N2CCOCC2)cc1	NCF1 inh 194
Cc1ccc(/C(N)=N/OC(=O)c2ccc(Cl)cc2Cl)cc1	Yeast growth inh 99
CC1CCCN(C2=C(NS(=O)(=O)c3ccc(Cl)cc3)C(=O)c3ccccc3C2=O)C1 (stereo not drawn)	NCF1 inh 50
O=C(/C=N\O)NCCCNCc1ccccc1	Yeast lifespan up 50
Cc1ccc(CNC(=O)CCc2nc(-c3cccs3)no2)cc1	NCF1 inh 200
COc1ccc(/C=C2\CCCC(C(=O)C(F)(F)F)=C2O)cc1OC	none (no result: sdo1 growth, Yeast growth inh, Yeast lifespan up)
CCOc1cc2[nH]c(=S)n(CCC(=O)NCc3ccc(OC)cc3)c(=O)c2cc1OCC	NCF1 inh 35
CCCCCc1ccc(OCCOCCn2c[n+](C)c3ccccc32)c(CCCCC)c1	NCF1 inh 75 (no result: sdo1 growth, Yeast growth inh, Yeast lifespan up)
Oc1ccc(Cl)cc1Cc1cc(Cl)ccc1O	Yeast growth inh 84
Cc1ccc2nc(-c3ccc(NC(=O)CSc4ccccc4)cc3)[nH]c2c1	Yeast lifespan up 76
CCOC(=O)c1ccc2[nH]c3c(c2c1)CCCC3O (stereo not drawn)	NCF1 inh 48 (no result: sdo1 growth, Yeast growth inh, Yeast lifespan up)
Cc1ccc(/C=N/Nc2ccnc3cc(Cl)ccc23)c(C)c1	Yeast growth inh 68, NCF1 inh 47
O=C(Nc1ccc2c(c1)OCO2)NC1(C(F)(F)F)Oc2ccccc2O1	none
COc1ccc(-c2nnc3c4ccccc4c(C)nn23)cc1	Yeast growth inh 49
Cn1c(C(O)C(O)c2ccccc2)nc2ccccc21 (stereo not drawn)	none (no result: sdo1 growth, Yeast growth inh, Yeast lifespan up)
O=c1cc(-c2ccncc2)oc2ccccc12	Yeast growth inh 46
COC(=O)C1CCN(C2=C(NS(=O)(=O)c3ccc(Cl)cc3)C(=O)c3ccccc3C2=O)CC1	none (no result: sdo1 growth, Yeast growth inh, Yeast lifespan up)
CCOC(=O)/C(=N\Nc1ccccc1Cl)N1CCN(C)CC1	none
CC(C)(C)c1cc(OS(C)(=O)=O)ccc1O	NCF1 inh 32 (no result: sdo1 growth, Yeast growth inh, Yeast lifespan up)
ClC(Cl)(c1nnnn1-c1ccccc1)c1nnnn1-c1ccccc1	Yeast lifespan up 50
COc1ccc2c(C)nc(Nc3nc(C)c(C)c(=O)[nH]3)nc2c1	Yeast growth inh 59
O=[N+]([O-])/C=C/c1cn(Cc2ccccc2)c2ccccc12	none
NC1=NS(=O)(=O)NC1c1ccc(Br)cc1 (stereo not drawn)	none (no result: sdo1 growth, Yeast growth inh, Yeast lifespan up)
O=C(Cc1c(Cl)cccc1Cl)OCC(=O)N1CCN(C(=O)c2ccco2)CC1	none (no result: sdo1 growth, Yeast growth inh, Yeast lifespan up)
CCCc1cc(=O)oc2cc(C)cc(O)c12	NCF1 inh 147
COc1cccc(/C=N/NC(=O)C[n+]2ccccc2)c1O	none
C#CCOCCOCCOCCNc1nc(N2CCN(C(=O)[C@H]([C@@H](C)CC)n3cc([C@@H](N)Cc4ccc(O)cc4)nn3)CC2)nc(N2CCN(C(=O)[C@H](CCCCN)n3cc([C@@H](N)CC(C)C)nn3)CC2)n1	none (no result: sdo1 growth, Yeast growth inh, Yeast lifespan up)
CC(C)c1ccc(/C=C2\CC/C(=C\C=N\N(C)C)C2=O)cc1	NCF1 inh 76
CCCCCCNC(=O)c1c(O)c2ccccc2[nH]c1=O	Yeast lifespan up 36
CC[n+]1c(/C=C/N(C)c2ccccc2)oc2ccc(Cl)cc21	none
NNC(=O)c1ccc(COc2ccc3c(c2)CCC3)o1	Yeast growth inh 91
CCOc1ccc(-c2nnn(CC(=O)Nc3ccccc3OC)n2)cc1OCC	NCF1 inh 31
N#Cc1ccccc1Cn1cc(/C=C/[N+](=O)[O-])c2ccccc21	Yeast lifespan up 35
CC1CC(C)CN(CC(=O)Nc2ccc3c(c2)OCCO3)C1 (stereo not drawn)	NCF1 inh 32
O=C(CSc1ccccc1)Nc1ccc(-c2nc3ccccc3[nH]2)cc1	none
